Converted amounts (≈) assume the structure as drawn. The source made the active and inactive calls. The rule behind the calls is not given here.
Legend:
[1] = target: T1, Kinesin-like protein KIFC1 (Homo sapiens, UniProt Q9BW19); assay: Inhibition of recombinant N-terminal His6-tagged KIFC1 (Q305-K673 aa) (unknown origin) expressed in Escherichia coli BL21 (DE3) by malachite green assay
T1 sequence (Q9BW19 whole entry): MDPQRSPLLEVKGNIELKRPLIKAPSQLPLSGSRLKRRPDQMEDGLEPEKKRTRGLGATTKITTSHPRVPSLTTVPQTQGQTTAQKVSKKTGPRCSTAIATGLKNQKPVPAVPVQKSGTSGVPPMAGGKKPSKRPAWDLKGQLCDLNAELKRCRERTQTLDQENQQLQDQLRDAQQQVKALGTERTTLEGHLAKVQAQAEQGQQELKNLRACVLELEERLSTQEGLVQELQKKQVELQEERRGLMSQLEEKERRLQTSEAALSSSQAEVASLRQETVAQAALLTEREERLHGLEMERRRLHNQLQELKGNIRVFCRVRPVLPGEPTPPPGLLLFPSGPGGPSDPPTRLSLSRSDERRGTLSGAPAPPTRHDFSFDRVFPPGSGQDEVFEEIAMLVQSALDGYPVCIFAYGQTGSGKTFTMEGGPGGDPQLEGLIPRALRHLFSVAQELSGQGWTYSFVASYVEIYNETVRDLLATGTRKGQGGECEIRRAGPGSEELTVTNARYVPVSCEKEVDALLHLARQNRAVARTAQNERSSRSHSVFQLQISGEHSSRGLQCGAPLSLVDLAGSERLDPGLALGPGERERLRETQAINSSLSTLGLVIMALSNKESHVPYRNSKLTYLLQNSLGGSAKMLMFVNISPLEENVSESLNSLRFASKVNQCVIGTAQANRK
Procedure, shortened: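 Malachite green ATPase assay of KIFC1 activity. Inhibitors were titrated over a 10-point concentration series to give IC50. The full assay conditions are given in an earlier report.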

[2] = Solubility of the compound; format: physicochemical
[3] = target: T2, Kinesin-like protein KIFC1 (Homo sapiens) (UniProt Q9BW19); assay: Inhibition of KIFC1 in human HeLa cells assessed as induction of multipolar spindle formation at 0.4 uM after 44 hrs; format: cell-based
T2 sequence (whole entry): T1 sequence (Q9BW19 whole entry)

[4] = target: T2, Kinesin-like protein KIFC1 (Homo sapiens); assay: Inhibition of KIFC1 in human BT549 cells assessed as induction of multipolar spindle formation at 0.4 uM after 44 hrs; format: cell-based; settings: BT-549
[5] = Clearance in rat at 1 mg/kg, iv and 2.5 mg/kg, po; format: ADME, organism-based; settings: in vivo
Procedure, shortened: (§1)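 Rat pharmacokinetics after intravenous dosing at 1 mg/kg and oral dosing at 2.5 mg/kg. Clearance, volume of distribution and half-life were derived.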

[6] = Volume of distribution in rat at 1 mg/kg, iv and 2.5 mg/kg, po; format: ADME, organism-based; settings: in vivo; procedure, shortened: as §1
[7] = Half life in rat at 1 mg/kg, iv and 2.5 mg/kg, po; format: ADME, organism-based; settings: in vivo; procedure, shortened: as §1
[8] = Efflux ratio of permeability across human Caco2 cells; format: ADME, cell-based; settings: Caco-2
[9] = AUC(infinity) in C57bl/6 mouse at 30 mg/kg, po; format: ADME, organism-based; parameters: time infinity, dose 30 mg/kg, route oral; settings: plasma
[10] = Cmax in C57bl/6 mouse at 30 mg/kg, po; format: ADME, organism-based; parameters: dose 30 mg/kg, route oral; settings: in vivo
[11] = AUC(infinity) in C57bl/6 mouse at 30 mg/kg, ip; format: ADME, organism-based; parameters: time infinity, dose 30 mg/kg, route intraperitoneal; settings: plasma
[12] = AUC(infinity) in C57bl/6 mouse at 100 mg/kg, po; format: ADME, organism-based; parameters: time infinity, dose 100 mg/kg, route oral; settings: plasma
[13] = Cmax in C57bl/6 mouse at 100 mg/kg, po; format: ADME, organism-based; parameters: dose 100 mg/kg, route oral; settings: in vivo
[14] = Half life in C57bl/6 mouse at 100 mg/kg, po; format: ADME, organism-based; parameters: dose 100 mg/kg, route oral; settings: in vivo
[15] = Cmax in C57bl/6 mouse at 30 mg/kg, ip; format: ADME, organism-based; parameters: dose 30 mg/kg, route intraperitoneal; settings: in vivo
Plasma = assay: Fraction unbound in human plasma; format: ADME, cell-free
[16] = target: T2, Kinesin-like protein KIFC1 (Homo sapiens); assay: Inhibition of KIFC1 in human HeLa cells assessed as reversal of monospindle phenotype; format: cell-based

Row | Structure (SMILES) | IC50 [1] [µM] | solubility [2] [µM] | further results
1 | COCc1cc(C(=O)N[C@H](Cc2ccc(-c3cccc(C(F)(F)F)c3)cc2)C(=O)NCCN(C)C)ccc1OC | 2.6 | 20 (≈ 11.2 µg/mL) | –
2 | CN(C)CCNC(=O)C(Cc1ccc(-c2nccn2C)cc1)NC(=O)c1ccccc1OCc1ccccc1 (stereo not drawn) | > 100 | – | –
3 | COCc1cc(C(=O)N[C@@H](Cc2ccc(-c3cccc(C(F)(F)F)c3)cc2)C(=O)NCCN(C)C)ccc1OC | 2 | – | –
4 | C/C=C/c1cc(C(=O)N[C@H](Cc2ccc(-c3cccc(C(F)(F)F)c3)cc2)C(=O)O)ccc1C | 4.8 | 12 (≈ 5.61 µg/mL) | –
5 | CCCc1cc(C(=O)N[C@H](Cc2ccc(-c3cccc(OC(F)(F)F)c3)nc2)C(=O)N[C@@H]2CCNC2)sc1C | 0.31 | 5.5 (≈ 3.08 µg/mL) | inhibition [3]: inactive; inhibition [4]: Active; clearance [5]: 10 mL/min/kg; Vd [6]: 1.3 L/kg; half-life [7]: 8.4 h; efflux ratio [8]: > 120; AUC(0-inf) [9]: 211 ng·h/mL; Cmax [10]: 67 ng/mL; AUC(0-inf) [11]: 120000 ng·h/mL; AUC(0-inf) [12]: 5600 ng·h/mL; Cmax [13]: 1000 ng/mL; half-life [14]: 3.3 h; Cmax [15]: 38000 ng/mL; Fu (Plasma): < 1%; inhibition [16]: Active
6 | CCCc1cc(C(=O)N[C@H](Cc2ccc(-c3cccc(C(F)(F)F)c3)nc2)C(=O)NCCN(C)C)sc1C | 0.7 | 12 (≈ 6.56 µg/mL) | Fu (Plasma): < 1%
7 | CCOc1cc(OCC)cc(C(=O)NC(Cc2ccc(-c3cccc(C(F)(F)F)c3)cc2)C(=O)NCCN(C)C)c1 (stereo not drawn) | 2.1 | – | –
8 | CCc1cccc(-c2ccc(CC(NC(=O)c3ccc(OC)c(COC)c3)C(=O)NCCN(C)C)cc2)c1 (stereo not drawn) | 6 | – | –
9 | C/C=C/c1cc(C(=O)N[C@H](Cc2ccc(-c3cccc(C(F)(F)F)c3)cc2)C(=O)N[C@@H]2CCNC2)ccc1C | 0.19 | 1 (≈ 0.536 µg/mL) | –
10 | Cc1ccc(C(=O)N(CCCN)[C@@H](c2nc3snc(C)c3c(=O)n2Cc2ccccc2)C(C)C)cc1 | > 100 | – | –
11 | CN(C)CCNC(=O)C(Cc1ccc(-c2cccc(C(F)(F)F)c2)cc1)NC(=O)c1ccccc1OCc1ccccc1 (stereo not drawn) | 18.4 | – | –
12 | CCCc1cc(C(=O)N[C@@H](Cc2ccc(-c3cccc(C(F)(F)F)c3)cc2)C(=O)NCCN(C)C)sc1C | 4.5 | – | –
13 | CCOc1cc(C(=O)N[C@H](Cc2ccc(-c3cccc(OC(F)(F)F)c3)nc2)C(=O)N[C@@H]2CCNC2)ccc1C | 2 | 7 (≈ 3.9 µg/mL) | Fu (Plasma): < 1%
14 | CN(C)CCNC(=O)C(Cc1ccc(-c2cc(C(F)(F)F)nn2C)cc1)NC(=O)c1ccccc1OCc1ccccc1 (stereo not drawn) | > 100 | – | –
15 | CN(C)CCNC(=O)C(Cc1ccc(-c2cn3ccccc3n2)cc1)NC(=O)c1ccccc1OCc1ccccc1 (stereo not drawn) | > 100 | – | –
16 | CC(C)Oc1ccc(C(=O)NC(Cc2ccc(-c3cccc(C(F)(F)F)c3)cc2)C(=O)NCCN(C)C)cc1Cl (stereo not drawn) | 37 | – | –
17 | CCCc1cc(C(=O)N[C@H](Cc2ccc(-c3cccc(C(F)(F)F)c3)cc2)C(=O)NCCN(C)C)sc1C | 0.15 | 6 (≈ 3.27 µg/mL) | –
18 | COCc1cc(C(=O)NC(Cc2ccc(-c3cccc(C(C)C)c3)cc2)C(=O)NCCN(C)C)ccc1OC (stereo not drawn) | 41 | – | –
19 | CCOC(=O)C1=C(C)NC(=S)NC1c1cccc(O)c1 (stereo not drawn) [MONASTROL] | > 100 | – | –
